This is an account of results in ChEMBL document CHEMBL1955800, “Synthesis and biological validation of novel pyrazole derivatives with anticancer activity guided by 3D-QSAR analysis” (Bioorg Med Chem, 2012).

Series [1] has as its system A549. Kind of series: Growth inhibition of human A549 cells after 48 hrs by MTS assay. Type of series: functional, cell-based. The settings on record: A549, 48 h. In a few lines:
(§1)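 Seeded at 5 × 10³ cells/well in F12K (A549) or RPMI 1640 (NCI-H23) with 10% FBS, 37 °C, 5% CO₂, 3 h, then exposed 48 h to compounds at final 100–0.2 µM (10 mM DMSO stocks, 1% DMSO constant). MTS reagent added and incubated at 37 °C. Formazan from metabolically active cells measured, growth relative to untreated control, IC50 derived.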
On the technique in general: Tetrazolium assays rely on reduction of a dye to a coloured formazan, in cell work by metabolically active cells.

Series [2] has as its system A549. Kind of series: Antiproliferative activity against human A549 cells after 48 hrs by BrdU assay. The class given is functional, cell-based. The settings on record: A549, 48 h. In a few lines:
(§2)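 Seeded at 5 × 10³ cells/well in RPMI 1640 + 10% FBS, 37 °C, 5% CO₂, 3 h. Compounds from 10 mM DMSO stocks, final 100–0.2 µM with 1% DMSO, 48 h. BrdU (final 10 µM) added for 3 h, then cells fixed and DNA denatured 30 min rt, ELISA absorbance read. DNA synthesis reduction relative to untreated cells, IC50 by curve fit.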
Background: Incorporation of labelled thymidine or its analogues reports DNA synthesis.

For series [3], the system named is NCI-H23. Nature of the series: Growth inhibition of human NCI-H23 cells after 48 hrs by MTS assay. Type of series: functional, cell-based. The settings on record: NCI-H23, 48 h. In a few lines:
as §1

The subject of series [4] is NCI-H23. Kind of series: Antiproliferative activity against human NCI-H23 cells after 48 hrs by BrdU assay. Type of series: functional, cell-based. The settings on record: NCI-H23, 48 h. In a few lines:
as §2

A short description of series [5]: Solubility of the compound in DMSO. The class given is physicochemical.

On to `O=C(N/N=C/c1cccc(O)c1O)c1cc(-c2ccc(Cl)cc2)nn1Cc1ccc(Cl)nc1`, for which the IC50 in the series on A549 [1] (read-out: IC50) is 5.2 µM; in the series on A549 [1] (read-out: pIC50 (converted)) it was 5.25 µM; in the series on A549 [2], 0.7 µM; in the series on NCI-H23 [3], 3.35 µM; in the series with NCI-H23 [4] it was 0.57 µM.
Regarding `CC(C)(C)c1ccc(Cn2nc(-c3ccc(Cl)cc3)cc2C(=O)N/N=C/c2cccc(O)c2O)cc1`, the IC50 in the series with A549 [1] (read-out: IC50) was 7.8 µM; in the series on A549 [1] (read-out: pIC50 (converted)) it was 7.76 µM; in the series on A549 [2] it was 0.4 µM; in the series on NCI-H23 [3], 3.91 µM; in the series on NCI-H23 [4] it was 0.3 µM.
As to `O=C(N/N=C/c1ccc(F)cc1F)c1cc(-c2ccc(Cl)cc2)nn1Cc1ccc(Cl)nc1`, the IC50 with A549 [1] (read-out: IC50) was 16 µM; in the series on A549 [1] (read-out: pIC50 (converted)), 15.8 µM; in the series with A549 [2] it was 9.05 µM; with NCI-H23 [3] it was 13.5 µM; in the series with NCI-H23 [4], 7.86 µM.
On the same counts, the results for `CC(C)(C)c1ccc(Cn2nc(-c3ccc(Cl)cc3)cc2C(=O)N/N=C/c2ccc(F)cc2F)cc1` are more than 100 µM, more than 100 µM, more than 100 µM, more than 100 µM and 21.9 µM.
As for `N#Cc1ccc(/C=N/NC(=O)c2cc(-c3ccc(Cl)cc3)nn2Cc2ccc(Cl)nc2)cc1`, the IC50 in the series with A549 [1] (read-out: IC50), in the series on A549 [1] (read-out: pIC50 (converted)), in the series with A549 [2], in the series with NCI-H23 [3] and with NCI-H23 [4] was more than 100 µM in each case. Besides, the solubility result in series [5] is listed as “Insoluble”.
With `N=C(NO)c1cc(-c2ccc(Cl)cc2)nn1Cc1ccc(Cl)nc1`, the IC50 is 50.5 µM in the series with A549 [1] (read-out: IC50); 50.1 µM in the series on A549 [1] (read-out: pIC50 (converted)); 38.3 µM in the series on A549 [2]; 44.4 µM in the series with NCI-H23 [3]; 27.9 µM with NCI-H23 [4].
In the same order, the values of `CC(C)(C)c1ccc(Cn2nc(-c3ccc(Cl)cc3)cc2C(=N)NO)cc1` are 17.7 µM, 17.8 µM, 17 µM, 16.5 µM and 12.3 µM.
Take `CC(C)(C)c1ccc(Cn2nc(-c3ccc(Cl)cc3)cc2/C(N)=N/OC(=O)c2cccc(O)c2O)cc1`: the IC50 in the series with A549 [1] (read-out: IC50) was 83.2 µM; with A549 [1] (read-out: pIC50 (converted)), 83.2 µM; in the series on A549 [2], 26.8 µM; in the series on NCI-H23 [3] it was 21.9 µM; with NCI-H23 [4], 15.6 µM.
As for `CC(C)(C)c1ccc(Cn2nc(-c3ccc(Cl)cc3)cc2-c2noc(-c3cccc(O)c3O)n2)cc1`, the IC50 is more than 100 µM in the series with A549 [1] (read-out: IC50); more than 100 µM in the series on A549 [1] (read-out: pIC50 (converted)); 1.54 µM with A549 [2]; more than 100 µM with NCI-H23 [3]; 0.36 µM in the series on NCI-H23 [4].
Take `O=C(N/N=C/c1ccccc1O)c1cc(-c2ccc(Cl)cc2)nn1Cc1ccc(Cl)nc1`: the figures for the IC50 in the series with NCI-H23 [3] and in the series on NCI-H23 [4] were 3.04 µM and 0.27 µM, respectively.
